Measured values reported in ChEMBL document CHEMBL2424622, “Development of amino-pyrimidine inhibitors of c-Jun N-terminal kinase (JNK): kinase profiling guided optimization of a 1,2,3-benzotriazole lead” (Bioorg Med Chem Lett, 2013).

Key:
[1] = target: Non-receptor tyrosine-protein kinase TYK2 (Homo sapiens) (UniProt P29597); assay: Competitive binding affinity to TYK2 kinase domain 2 (unknown origin) at 10 uM in presence of ATP relative to control
[2] = system: Epidermal growth factor receptor (Homo sapiens), P00533 [G719C]; assay: Competitive binding affinity to EGFR G719C mutant (unknown origin) at 10 uM in presence of ATP relative to control
In short: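 In vitro ATP-site competition binding assay, part of profiling against a diverse panel of 128 kinases. Each compound was tested at a single concentration of 10 µM. Kinome selectivity was summarized as S15 selectivity scores.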

[3] = target: Cyclin-dependent kinase 2 (Homo sapiens) (UniProt P24941); assay: Competitive binding affinity to CDK2 (unknown origin) at 10 uM in presence of ATP relative to control
In short: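 In vitro ATP-site competition binding assay across a diverse panel of 128 kinases, with each compound tested at a single concentration. Kinase binding is expressed relative to control.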

[4] = target: Tyrosine-protein kinase receptor UFO (Homo sapiens) (UniProt P30530); assay: Competitive binding affinity to AXL (unknown origin) at 10 uM in presence of ATP relative to control
[5] = target: T1, Serine/threonine-protein kinase 4 (Homo sapiens) (UniProt Q13043); assay: Competitive binding affinity to MST1 (unknown origin) at 10 uM in presence of ATP relative to control
T1 sequence (whole entry): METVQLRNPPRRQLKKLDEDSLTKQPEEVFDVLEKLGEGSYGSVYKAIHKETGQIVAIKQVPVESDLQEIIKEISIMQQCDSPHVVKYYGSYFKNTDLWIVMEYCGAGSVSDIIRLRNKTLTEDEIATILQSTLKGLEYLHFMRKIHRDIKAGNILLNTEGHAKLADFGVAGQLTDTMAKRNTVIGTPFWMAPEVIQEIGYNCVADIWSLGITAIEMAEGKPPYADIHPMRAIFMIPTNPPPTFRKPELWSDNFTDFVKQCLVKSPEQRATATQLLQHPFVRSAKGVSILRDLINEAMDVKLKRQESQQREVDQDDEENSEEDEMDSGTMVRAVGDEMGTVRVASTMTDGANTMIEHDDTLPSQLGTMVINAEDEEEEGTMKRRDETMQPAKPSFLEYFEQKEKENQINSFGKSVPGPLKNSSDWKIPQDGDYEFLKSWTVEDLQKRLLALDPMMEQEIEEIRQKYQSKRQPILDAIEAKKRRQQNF

[6] = target: T2, Inhibitor of nuclear factor kappa-B kinase subunit epsilon (Homo sapiens) (UniProt Q14164); assay: Competitive binding affinity to IKKepsilon (unknown origin) at 10 uM in presence of ATP relative to control
T2 sequence (whole entry): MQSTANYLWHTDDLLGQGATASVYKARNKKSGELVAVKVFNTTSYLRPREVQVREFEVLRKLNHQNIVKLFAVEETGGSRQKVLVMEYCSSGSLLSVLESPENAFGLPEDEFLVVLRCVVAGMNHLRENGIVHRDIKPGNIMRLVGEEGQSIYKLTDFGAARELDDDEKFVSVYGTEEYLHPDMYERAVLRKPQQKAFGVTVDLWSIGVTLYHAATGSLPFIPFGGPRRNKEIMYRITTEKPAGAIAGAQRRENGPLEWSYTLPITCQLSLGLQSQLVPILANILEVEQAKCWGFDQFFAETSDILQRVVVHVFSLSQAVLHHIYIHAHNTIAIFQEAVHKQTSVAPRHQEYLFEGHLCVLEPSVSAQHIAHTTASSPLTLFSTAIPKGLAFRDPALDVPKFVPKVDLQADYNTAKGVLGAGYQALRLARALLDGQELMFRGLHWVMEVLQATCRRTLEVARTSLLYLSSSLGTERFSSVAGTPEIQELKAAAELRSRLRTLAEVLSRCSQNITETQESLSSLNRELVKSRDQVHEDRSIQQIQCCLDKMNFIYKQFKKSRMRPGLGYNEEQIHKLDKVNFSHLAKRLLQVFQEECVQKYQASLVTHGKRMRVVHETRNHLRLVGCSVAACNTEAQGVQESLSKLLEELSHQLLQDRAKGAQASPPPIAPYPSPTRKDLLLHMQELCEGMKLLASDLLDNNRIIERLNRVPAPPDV

[7] = target: Cyclin-dependent kinase 9 (Homo sapiens) (UniProt P50750); assay: Competitive binding affinity to CDK9 (unknown origin) at 10 uM in presence of ATP relative to control
[8] = target: Ribosomal protein S6 kinase alpha-5 (Homo sapiens) (UniProt O75582); assay: Competitive binding affinity to RPS6KA5 kinase domain 2 (unknown origin) at 10 uM in presence of ATP relative to control
[9] = target: T3, Serine/threonine-protein kinase RIO3 (Homo sapiens) (UniProt O14730); assay: Competitive binding affinity to RIOK3 (unknown origin) at 10 uM in presence of ATP relative to control
T3 sequence (whole entry): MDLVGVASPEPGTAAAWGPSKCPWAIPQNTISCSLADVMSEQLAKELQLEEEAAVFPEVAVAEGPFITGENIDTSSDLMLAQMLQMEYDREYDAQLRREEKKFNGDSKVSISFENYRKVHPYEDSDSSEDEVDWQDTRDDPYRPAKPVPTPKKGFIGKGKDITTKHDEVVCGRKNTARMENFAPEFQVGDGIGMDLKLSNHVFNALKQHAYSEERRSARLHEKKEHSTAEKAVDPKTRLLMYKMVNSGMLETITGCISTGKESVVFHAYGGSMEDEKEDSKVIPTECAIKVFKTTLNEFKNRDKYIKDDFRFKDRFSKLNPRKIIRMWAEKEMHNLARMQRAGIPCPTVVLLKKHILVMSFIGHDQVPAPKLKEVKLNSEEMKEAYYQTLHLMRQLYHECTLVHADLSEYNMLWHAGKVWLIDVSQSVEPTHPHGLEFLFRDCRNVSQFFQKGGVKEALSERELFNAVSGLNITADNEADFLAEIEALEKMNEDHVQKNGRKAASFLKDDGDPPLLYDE

Sequence of Ribosomal protein S6 kinase alpha-5 (Homo sapiens) (O75582 whole entry, looked up, the tested form may be a part): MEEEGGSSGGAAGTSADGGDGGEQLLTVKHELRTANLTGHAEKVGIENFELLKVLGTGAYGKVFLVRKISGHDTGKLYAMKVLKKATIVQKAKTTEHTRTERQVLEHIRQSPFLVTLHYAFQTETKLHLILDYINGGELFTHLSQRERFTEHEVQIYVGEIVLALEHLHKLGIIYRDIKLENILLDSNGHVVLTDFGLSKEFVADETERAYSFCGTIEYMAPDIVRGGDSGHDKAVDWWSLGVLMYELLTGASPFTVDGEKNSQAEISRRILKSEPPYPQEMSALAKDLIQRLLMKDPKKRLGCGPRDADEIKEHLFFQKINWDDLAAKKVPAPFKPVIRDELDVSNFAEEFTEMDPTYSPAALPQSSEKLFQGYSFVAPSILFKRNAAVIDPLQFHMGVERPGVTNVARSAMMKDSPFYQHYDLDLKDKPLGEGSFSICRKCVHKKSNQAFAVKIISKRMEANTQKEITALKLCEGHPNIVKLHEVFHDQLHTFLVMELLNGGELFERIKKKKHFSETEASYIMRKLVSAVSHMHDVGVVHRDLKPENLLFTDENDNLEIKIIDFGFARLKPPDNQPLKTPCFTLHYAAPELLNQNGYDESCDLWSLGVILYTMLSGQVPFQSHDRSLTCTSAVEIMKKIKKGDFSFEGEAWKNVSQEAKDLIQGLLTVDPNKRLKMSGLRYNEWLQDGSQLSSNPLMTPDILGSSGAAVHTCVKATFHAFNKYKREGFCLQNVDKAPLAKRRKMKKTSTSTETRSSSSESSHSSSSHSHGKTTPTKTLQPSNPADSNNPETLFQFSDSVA
Sequence of Tyrosine-protein kinase receptor UFO (Homo sapiens) (P30530 whole entry): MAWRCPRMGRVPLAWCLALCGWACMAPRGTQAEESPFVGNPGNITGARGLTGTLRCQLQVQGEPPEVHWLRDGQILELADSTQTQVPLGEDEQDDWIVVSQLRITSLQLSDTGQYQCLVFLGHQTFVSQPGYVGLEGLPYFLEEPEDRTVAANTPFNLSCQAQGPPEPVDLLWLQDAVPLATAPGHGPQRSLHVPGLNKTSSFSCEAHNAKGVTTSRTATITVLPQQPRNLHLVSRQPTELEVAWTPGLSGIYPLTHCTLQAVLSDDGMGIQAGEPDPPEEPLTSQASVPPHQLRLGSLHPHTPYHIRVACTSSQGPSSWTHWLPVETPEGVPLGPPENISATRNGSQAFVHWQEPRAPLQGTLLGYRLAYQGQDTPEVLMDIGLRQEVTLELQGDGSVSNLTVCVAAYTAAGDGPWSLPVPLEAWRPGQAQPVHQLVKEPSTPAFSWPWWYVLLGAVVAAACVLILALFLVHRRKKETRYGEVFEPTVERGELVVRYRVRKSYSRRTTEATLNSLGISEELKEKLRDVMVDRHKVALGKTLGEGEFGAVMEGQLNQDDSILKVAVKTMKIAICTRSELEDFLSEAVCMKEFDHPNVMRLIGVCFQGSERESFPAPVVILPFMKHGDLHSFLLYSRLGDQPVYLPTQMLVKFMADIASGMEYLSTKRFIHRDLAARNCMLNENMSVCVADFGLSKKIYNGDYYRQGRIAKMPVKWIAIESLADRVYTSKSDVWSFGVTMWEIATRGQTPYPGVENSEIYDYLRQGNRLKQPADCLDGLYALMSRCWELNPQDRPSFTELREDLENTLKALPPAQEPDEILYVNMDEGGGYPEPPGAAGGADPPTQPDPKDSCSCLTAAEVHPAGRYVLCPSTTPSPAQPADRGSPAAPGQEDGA
Sequence of Epidermal growth factor receptor (Homo sapiens), P00533 [G719C] (P00533 whole entry G719C): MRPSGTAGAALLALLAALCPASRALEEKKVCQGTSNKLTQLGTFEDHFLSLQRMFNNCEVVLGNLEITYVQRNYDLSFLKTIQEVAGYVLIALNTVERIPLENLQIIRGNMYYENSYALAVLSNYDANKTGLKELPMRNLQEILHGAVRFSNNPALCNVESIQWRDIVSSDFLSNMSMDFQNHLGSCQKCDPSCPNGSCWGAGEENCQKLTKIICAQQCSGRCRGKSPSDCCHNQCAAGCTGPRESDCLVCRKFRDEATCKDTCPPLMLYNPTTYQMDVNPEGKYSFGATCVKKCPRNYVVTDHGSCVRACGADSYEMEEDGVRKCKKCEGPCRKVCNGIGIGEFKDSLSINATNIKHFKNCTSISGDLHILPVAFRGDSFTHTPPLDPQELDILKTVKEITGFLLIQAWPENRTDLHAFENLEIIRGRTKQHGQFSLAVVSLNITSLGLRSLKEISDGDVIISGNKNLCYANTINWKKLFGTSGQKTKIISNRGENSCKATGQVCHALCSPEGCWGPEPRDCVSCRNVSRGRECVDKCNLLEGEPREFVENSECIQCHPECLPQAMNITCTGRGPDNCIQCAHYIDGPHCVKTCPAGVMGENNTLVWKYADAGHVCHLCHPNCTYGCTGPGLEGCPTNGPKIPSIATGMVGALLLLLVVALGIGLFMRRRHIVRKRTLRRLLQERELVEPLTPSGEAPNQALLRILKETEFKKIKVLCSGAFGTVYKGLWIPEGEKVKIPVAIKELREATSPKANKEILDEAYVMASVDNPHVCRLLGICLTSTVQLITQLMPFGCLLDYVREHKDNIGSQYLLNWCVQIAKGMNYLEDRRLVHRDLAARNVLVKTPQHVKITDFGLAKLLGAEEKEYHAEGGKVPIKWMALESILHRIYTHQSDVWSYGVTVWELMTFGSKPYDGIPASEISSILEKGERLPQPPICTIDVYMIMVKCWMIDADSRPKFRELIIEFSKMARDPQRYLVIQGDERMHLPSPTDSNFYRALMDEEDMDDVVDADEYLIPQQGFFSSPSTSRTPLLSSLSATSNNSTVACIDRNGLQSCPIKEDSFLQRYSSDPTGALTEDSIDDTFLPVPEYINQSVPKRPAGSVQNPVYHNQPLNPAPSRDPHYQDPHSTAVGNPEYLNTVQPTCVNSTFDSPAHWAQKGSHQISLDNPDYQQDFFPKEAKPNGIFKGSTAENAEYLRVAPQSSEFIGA
Sequence of Cyclin-dependent kinase 9 (Homo sapiens) (P50750 whole entry, the tested form may be a part): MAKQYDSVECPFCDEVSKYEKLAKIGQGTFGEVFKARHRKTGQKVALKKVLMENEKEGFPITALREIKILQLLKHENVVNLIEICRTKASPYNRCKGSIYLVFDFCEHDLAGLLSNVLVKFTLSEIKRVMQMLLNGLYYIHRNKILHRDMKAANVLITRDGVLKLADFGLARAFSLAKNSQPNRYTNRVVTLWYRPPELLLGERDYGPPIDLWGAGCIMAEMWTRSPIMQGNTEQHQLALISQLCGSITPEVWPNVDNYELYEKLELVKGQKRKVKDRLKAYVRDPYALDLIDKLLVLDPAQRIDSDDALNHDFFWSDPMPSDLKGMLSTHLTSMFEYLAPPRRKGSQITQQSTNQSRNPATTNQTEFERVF
Sequence of Non-receptor tyrosine-protein kinase TYK2 (Homo sapiens) (P29597 whole entry, the tested form may be a part): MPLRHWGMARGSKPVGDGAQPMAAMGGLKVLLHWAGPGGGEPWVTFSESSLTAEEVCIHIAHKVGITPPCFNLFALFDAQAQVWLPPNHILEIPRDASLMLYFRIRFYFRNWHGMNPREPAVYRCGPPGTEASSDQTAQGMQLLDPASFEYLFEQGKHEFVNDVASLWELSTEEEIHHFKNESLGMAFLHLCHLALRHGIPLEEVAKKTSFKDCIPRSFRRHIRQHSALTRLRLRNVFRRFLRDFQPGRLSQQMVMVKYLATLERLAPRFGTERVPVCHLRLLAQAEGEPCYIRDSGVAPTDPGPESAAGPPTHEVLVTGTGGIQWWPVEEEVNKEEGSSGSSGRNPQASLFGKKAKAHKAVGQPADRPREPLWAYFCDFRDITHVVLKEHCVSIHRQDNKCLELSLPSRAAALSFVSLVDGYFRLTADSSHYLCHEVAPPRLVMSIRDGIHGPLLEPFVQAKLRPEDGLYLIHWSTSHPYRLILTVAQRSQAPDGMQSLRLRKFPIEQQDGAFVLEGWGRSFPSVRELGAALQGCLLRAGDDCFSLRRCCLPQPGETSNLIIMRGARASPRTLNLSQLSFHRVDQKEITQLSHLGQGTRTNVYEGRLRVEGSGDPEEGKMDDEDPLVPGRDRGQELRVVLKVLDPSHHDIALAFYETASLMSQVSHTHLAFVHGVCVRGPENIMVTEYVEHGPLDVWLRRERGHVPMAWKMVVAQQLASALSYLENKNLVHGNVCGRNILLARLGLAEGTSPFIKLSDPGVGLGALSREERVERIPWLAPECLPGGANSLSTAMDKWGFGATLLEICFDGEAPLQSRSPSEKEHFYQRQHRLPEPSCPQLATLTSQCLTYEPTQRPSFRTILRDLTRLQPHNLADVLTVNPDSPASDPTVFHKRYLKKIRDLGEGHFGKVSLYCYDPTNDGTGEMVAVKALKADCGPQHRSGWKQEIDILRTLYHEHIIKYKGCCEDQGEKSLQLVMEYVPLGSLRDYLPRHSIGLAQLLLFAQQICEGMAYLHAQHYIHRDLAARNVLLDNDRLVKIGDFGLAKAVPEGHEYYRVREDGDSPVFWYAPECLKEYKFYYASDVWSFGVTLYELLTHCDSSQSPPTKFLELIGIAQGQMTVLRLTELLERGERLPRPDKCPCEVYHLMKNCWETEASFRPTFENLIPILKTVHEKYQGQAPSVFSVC

inhibition [1] [%]	inhibition [2] [%]	inhibition [3] [%]	inhibition [4] [%]	inhibition [5] [%]	inhibition [6] [%]	inhibition [7] [%]	inhibition [8] [%]	inhibition [9] [%]	SMILES
86	< 50	100	100	–	–	–	–	–	O[C@H]1CC[C@H](Nc2nccc(-c3n[nH]c4ccccc34)n2)CC1
< 50	< 50	90	< 50	< 50	< 50	85	< 50	< 50	O[C@H]1CC[C@H](Nc2nccc(-n3ccc4ccccc43)n2)CC1
< 50	< 50	94	< 50	< 50	< 50	96	85	< 50	O[C@H]1CC[C@H](Nc2nccc(-n3nnc4ccccc43)n2)CC1
< 50	< 50	94	93	< 50	< 50	82	66	< 50	O[C@H]1CC[C@H](Nc2nccc(-n3ncc4ccccc43)n2)CC1
